Reference: ChEMBL document CHEMBL1821604, “Anticancer activity and cDNA microarray studies of a (RS)-1,2,3,5-tetrahydro-4,1-benzoxazepine-3-yl]-6-chloro-9H-purine, and an acyclic (RS)-O,N-acetalic 6-chloro-7H-purine” (Eur J Med Chem, 2011)

Experiments:
HT-29 [1] = assay: Induction of apoptosis in human HT-29 cells assessed necrotic cells at IC50 after 48 hrs using annexin V-FITC staining by flow cytometry; assay type: functional
Outline: (§1)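 Cells exposed 48 h to the compound at its IC₅₀ concentration, with 0.5% DMSO-only cells as control. Stained with annexin V-FITC plus propidium iodide, then flow cytometry. Gating: annexin+/PI− = early apoptotic; annexin+/PI+ = late apoptotic; PI only = dead/necrotic; double-negative = viable.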

HT-29 [2] = assay: Induction of apoptosis in human HT-29 cells assessed late apoptotic cells at IC50 after 48 hrs using annexin V-FITC staining by flow cytometry; assay type: functional; outline: as §1
MCF7 [3] = assay: Induction of apoptosis in human MCF7 cells assessed viable cells at IC50 after 48 hrs using annexin V-FITC staining by flow cytometry; assay type: functional; outline: as §1
HT-29 [4] = assay: Cell cycle arrest in human HT-29 cells assessed as accumulation at S phase at IC50 after 48 hrs using […] propidium iodide staining based FACS analysis; assay type: functional
HT-29 [5] = assay: Cell cycle arrest in human HT-29 cells assessed as accumulation at G2/M phase at IC50 after 48 hrs using […] propidium iodide staining based FACS analysis; assay type: functional
HT-29 [6] = assay: Down regulation of FLJ32871 gene expression in human HT-29 cells at IC50 after 48 hrs by cDNA microarray technique relative to control; assay type: functional
Outline: (§2)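 Cells (8 × 10⁶) were cultured in DMEM with 10% heat-inactivated FBS at 37 °C under 5% CO₂. They were exposed for 48 h to compound at its IC₅₀, with DMSO-treated parallel cultures as controls (final DMSO ≤0.1% v/v). Total RNA was isolated by trizol/chloroform phase separation, RNeasy column cleanup and on-column DNase, then quantified by OD260/OD280. Expression was profiled by cDNA microarray relative to control.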

[7] = Therapeutic index, ratio of IC50 for human MCF10A cells to IC50 for human MCF7 cells; assay type: cell-based; conditions: MCF10A cells (normal) versus MCF7 cells (cancer), read-out: Ratio IC50
Outline: (§3)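 Each cell line grown in DMEM with 10% FBS, 37 °C, 5% CO₂. Cells seeded and allowed 24 h, then drug added in medium (≤0.1% v/v DMSO). Medium and drug renewed at day 3, cells kept 3 more days. Sulforhodamine-B read at 492 nm. IC₅₀ taken from semilog dose-response curves by linear interpolation, triplicate wells, at least twice. Index = IC₅₀ normal line / IC₅₀ cancer line.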

HT-29 [8] = assay: Induction of apoptosis in human HT-29 cells assessed viable cells at IC50 after 48 hrs using annexin V-FITC staining by flow cytometry; assay type: functional; outline: as §1
HT-29 [9] = assay: Down regulation of P53AIP1 gene expression in human HT-29 cells at IC50 after 48 hrs by cDNA microarray technique relative to control; assay type: functional
MCF7 [10] = assay: Cell cycle arrest in human MCF7 cells assessed as accumulation at G0/G1 phase at IC50 after 48 hrs using annexin V-FITC and propidium iodide staining based FACS analysis; assay type: functional
MCF7 [11] = assay: Cell cycle arrest in human MCF7 cells assessed as accumulation at S phase at IC50 after 48 hrs using annexin V-FITC and propidium iodide staining based FACS analysis; assay type: functional
MCF7 [12] = assay: Down regulation of GBP1 gene expression in human MCF7 cells at IC50 after 48 hrs by cDNA microarray technique relative to control; assay type: functional; outline: as §2
HT-29 [13] = assay: Down regulation of HAS2 gene expression in human HT-29 cells at IC50 after 48 hrs by cDNA microarray technique relative to control; assay type: functional; outline: as §2
[14] = Cytotoxicity against rat IEC-6 cells after 6 days by SRB colorimetric assay; assay type: cell-based; conditions: IEC-6, 144 h
HT-29 [15] = assay: Upregulation of PMP22 gene expression in human HT-29 cells at IC50 after 48 hrs by cDNA microarray technique relative to control; assay type: functional
HT-29 [16] = assay: Cytotoxicity against human HT-29 cells after 6 days by SRB colorimetric assay; assay type: functional, cell-based; conditions: HT-29, 144 h
HT-29 [17] = assay: Induction of apoptosis in human HT-29 cells assessed early apoptotic cells at IC50 after 48 hrs using annexin V-FITC staining by flow cytometry; assay type: functional; outline: as §1
HT-29 [18] = assay: Down regulation of RAB3D gene expression in human HT-29 cells at IC50 after 48 hrs by cDNA microarray technique relative to control; assay type: functional
HT-29 [19] = assay: Down regulation of ETV1 gene expression in human HT-29 cells at IC50 after 48 hrs by cDNA microarray technique relative to control; assay type: functional; outline: as §2
MCF7 [20] = assay: Induction of apoptosis in human MCF7 cells assessed necrotic cells at IC50 after 48 hrs using annexin V-FITC staining by flow cytometry; assay type: functional; outline: as §1
HT-29 [21] = assay: Upregulation of LOC283385 gene expression in human HT-29 cells at IC50 after 48 hrs by cDNA microarray technique relative to control; assay type: functional
MCF7 [22] = assay: Induction of apoptosis in human MCF7 cells assessed early apoptotic cells at IC50 after 48 hrs using annexin V-FITC staining by flow cytometry; assay type: functional; outline: as §1
[23] = Therapeutic index, ratio of IC50 for rat IEC-6 cells to IC50 for human HT-29 cells; assay type: cell-based; conditions: IEC-6 cells (normal) versus HT-29 cells (cancer), read-out: Ratio IC50; outline: as §3
MCF7 [24] = assay: Cytotoxicity against human MCF7 cells after 6 days by SRB colorimetric assay; assay type: functional, cell-based; conditions: MCF7, 144 h
MCF7 [25] = assay: Cell cycle arrest in human MCF7 cells assessed as accumulation at G2/M phase at IC50 after 48 hrs using annexin V-FITC and propidium iodide staining based FACS analysis; assay type: functional
HT-29 [26] = assay: Cell cycle arrest in human HT-29 cells assessed as accumulation at G0/G1 phase at IC50 after 48 hrs using […] propidium iodide staining based FACS analysis; assay type: functional
MCF7 [27] = assay: Induction of apoptosis in human MCF7 cells assessed late apoptotic cells at IC50 after 48 hrs using annexin V-FITC staining by flow cytometry; assay type: functional; outline: as §1
MCF-10A = assay: Cytotoxicity against human MCF10A cells after 6 days by SRB colorimetric assay; assay type: cell-based; conditions: 144 h
HT-29 [28] = assay: Down regulation of RHOV gene expression in human HT-29 cells at IC50 after 48 hrs by cDNA microarray technique relative to control; assay type: functional
Outline: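 HT-29 cells were grown in DMEM with 10% heat-inactivated FBS at 37 °C under 5% CO2. Cultures of 8 × 10⁶ cells were treated for 48 h; controls got DMSO at ≤0.1% v/v final. Cells were detached with PBS-EDTA and total RNA was extracted with trizol/chloroform and RNeasy columns with on-column DNase. RNA was quantified by OD 260/280 before cDNA microarray comparison with control.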

HT-29 [29] = assay: Down regulation of C20orf178 gene expression in human HT-29 cells at IC50 after 48 hrs by cDNA microarray technique relative to control; assay type: functional
Outline: (§4)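 8 × 10⁶ cells exposed 48 h to compound at its IC50 concentration; total RNA isolated with trizol/chloroform and RNeasy columns including on-column DNase step; RNA quantified by OD 260/280; DMSO-treated cultures as control.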

MCF7 [30] = assay: Down regulation of TAS2R40 gene expression in human MCF7 cells at IC50 after 48 hrs by cDNA microarray technique relative to control; assay type: functional
HT-29 [31] = assay: Down regulation of D4S234E gene expression in human HT-29 cells at IC50 after 48 hrs by cDNA microarray technique relative to control; assay type: functional; outline: as §4

Structure (SMILES) | Activity (HT-29 [1]) [%] | Activity (HT-29 [2]) [%] | Activity (MCF7 [3]) [%] | Activity (HT-29 [4]) [%] | Activity (HT-29 [5]) [%] | selectivity ratio [7] | Activity (HT-29 [8]) [%] | Activity (MCF7 [10]) [%] | Activity (MCF7 [11]) [%] | fold change (FC) (MCF7 [12]) | IC50 [14] [µM] | IC50 (HT-29 [16]) [µM] | Activity (HT-29 [17]) [%] | Activity (MCF7 [20]) [%] | Activity (MCF7 [22]) [%] | selectivity ratio [23] | Activity (MCF7 [25]) [%] | Activity (HT-29 [26]) [%] | Activity (MCF7 [27]) [%] | IC50 (MCF-10A) [µM] | other results
COC(CN(c1ccccc1CO)S(=O)(=O)c1ccccc1[N+](=O)[O-])n1cnc2ncnc(Cl)c21 (racemic) | 8.33 | 15.64 | 20.36 | 10.5 | 12.7 | 1.92 | 54.93 | 65.09 | 23.94 | -2.01 | 12.1 | 3.28 | 21.1 | 24.79 | 6.36 | 3.69 | 10.98 | 71.58 | 48.49 | 6.23 | fold change (FC) (HT-29 [6]): -2.51; fold change (FC) (HT-29 [9]): -2.06; fold change (FC) (HT-29 [13]): -2.01; fold change (FC) (HT-29 [15]): 2.54; fold change (FC) (HT-29 [18]): -2.24; fold change (FC) (HT-29 [19]): -2.63; fold change (FC) (HT-29 [21]): 4.37; IC50 (MCF7 [24]): 3.25 µM
O=C(OCC1c2ccccc2-c2ccccc21)N1CC(n2cnc3c(Cl)ncnc32)OCc2ccccc21 (racemic) | 8.61 | 13.63 | 5.07 | 14.7 | 14.9 | 3.19 | 59.69 | 64.39 | 22.43 | -2.02 | 10.1 | 3.38 | 18.07 | 14.85 | 7.27 | 2.99 | 13.18 | 74.68 | 72.81 | 2.14 | fold change (FC) (HT-29 [28]): -2.07; fold change (FC) (HT-29 [29]): -2.21; fold change (FC) (MCF7 [30]): -2.85; fold change (FC) (HT-29 [31]): -2.91
